The nature of series [1]: folding enthalpy; higher = less favourable; fluorescence melt of hairpins on a sequencing array, two-state fit. The settings on record: sodium 0.088 M. In outline:
(§1)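 With Cy3 and quencher oligos annealed, library hairpins on a sequenced MiSeq flow cell were imaged for Cy3 fluorescence in 50 mM Na-HEPES pH 8.0, 25 mM NaCl, in 2.5 °C steps up to 60 °C. Melting temperature and folding enthalpy were derived from bootstrapped two-state fits of signals normalised to pre-quench Cy3 and to control constructs. Four replicates were combined by inverse variance, with fitted temperatures raised by 9.35 °C to match UV melts.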

Series [2] is described as follows: melting temperature; fluorescence melt of hairpins on a sequencing array, two-state fit, raised by 9.35 °C to match UV melts. The settings on record: sodium 0.088 M. The essentials: as §1

Regarding GAAAACGAAAGTTTTTTC ((((((....)))..))), the folding enthalpy in series [1] is -20.7 kcal/mol. Besides, the Tm in series [2] amounted to 38.9 °C.

With GGTAACCGAAAGGTACC (((.(((....)))))), in series [1], the folding enthalpy was -19.4 kcal/mol. The Tm in series [2] was 51.1 °C.

In the case of GGAGTCGAAAGACACTCC ((((((....)))..))), the folding enthalpy in series [1] was -16 kcal/mol. In addition, the Tm in series [2] is 37.5 °C.

Consider GGGTGAGGAAACCCACCC (((((.(....).))))), for which, in series [1], the folding enthalpy is -50.9 kcal/mol. The Tm in series [2] was 51.7 °C.

Take CGCGGACCGATCCGCG ((((((....)))))): the folding enthalpy in series [1] is -36.5 kcal/mol. The Tm in series [2] was determined as 68.5 °C.

GCAGTCGAAAGACGCTGC ((((((....)))..))): in series [1], the folding enthalpy was -21.6 kcal/mol. In series [2], the Tm was determined as 55.6 °C.

In the case of GATCTATAATTAGATC ((((((....)))))), the folding enthalpy in series [1] is -25.5 kcal/mol. In addition, the Tm in series [2] is 39.9 °C.

On to TCCCAGAAATGGGA (((((....))))), for which the folding enthalpy in series [1] is -15.9 kcal/mol. In addition, the Tm in series [2] is 43.8 °C.

As to GATCAGTGTCCTGATC ((((((....)))))), the folding enthalpy in series [1] was -36.2 kcal/mol. The Tm in series [2] is 49.6 °C.

Consider GATCTATGAATAGATC ((((((....)))))), for which, in series [1], the folding enthalpy is -32.6 kcal/mol. Moreover, the Tm in series [2] came out at 43.2 °C.

GTGTGCGAAAGCAGACAC ((((((....)))..))): in series [1], the folding enthalpy is -19.1 kcal/mol. The Tm in series [2] worked out at 53.2 °C.

On to GCGGGCGAAAGCCTACGC ((((((....)))..))), for which the folding enthalpy in series [1] was -18.8 kcal/mol. The Tm in series [2] is 61.5 °C.

For the sequence CGTTCCGGAAACGGACG (((.(((....)))))), in series [1], the folding enthalpy was -30.8 kcal/mol. Also, in series [2], the Tm stood at 49.9 °C.

In the case of GGTTGTACGAAAGTAACC (((..(((....)))))), the folding enthalpy in series [1] was -20.9 kcal/mol. Also, the Tm in series [2] came to 38 °C.

As for GATCACAAATGTGATC ((((((....)))))), the folding enthalpy in series [1] was -33.4 kcal/mol. In addition, in series [2], the Tm is 55.5 °C.

With GATCATCGGAATGATC ((((((....)))))), the folding enthalpy in series [1] was -38.9 kcal/mol. In series [2], the Tm came out at 45.8 °C.

Take GGCGACGAAAGTCCGCC ((((((....))).))): the folding enthalpy in series [1] was -32.2 kcal/mol. Further, the Tm in series [2] was 63.6 °C.

For the sequence GCACACGGAAACGTGTAC (.(((((....))))).), the folding enthalpy in series [1] is -13.8 kcal/mol. For the same sequence, in series [2], the Tm is 41.2 °C.

Consider GATCAGGCCGCTGATC ((((((....)))))), for which the folding enthalpy in series [1] was -41.3 kcal/mol. Moreover, the Tm in series [2] came to 51.8 °C.

Consider GACGAAGGAAACTTCATC ((.((((....)))).)), for which the folding enthalpy in series [1] was -14.7 kcal/mol. Moreover, the Tm in series [2] is 26.9 °C.

For GCATGCGAAAGCAGTTGC ((((((....)))..))), in series [1], the folding enthalpy was -16.5 kcal/mol. Moreover, in series [2], the Tm was determined as 43 °C.

In the case of GATCCCAAGTGGGATC ((((((....)))))), in series [1], the folding enthalpy was -37.4 kcal/mol. Besides, in series [2], the Tm is 60.5 °C.

With GGCGCAGGAAACTGCACC ((.((((....)))).)), the folding enthalpy in series [1] was -29.9 kcal/mol. For the same sequence, in series [2], the Tm amounted to 54.4 °C.

GTATGCGAAAGCAGTTAC ((((((....)))..))): the folding enthalpy in series [1] was -10.1 kcal/mol. Moreover, in series [2], the Tm was 28.2 °C.

Regarding GCCGACGAAAGTCCAGGC ((((((....)))..))), in series [1], the folding enthalpy was -25.2 kcal/mol. In addition, the Tm in series [2] came out at 51.7 °C.

Regarding GTGAACTCGAAAGAGCAC (((..(((....)))))), the folding enthalpy in series [1] was -13.4 kcal/mol. Besides, in series [2], the Tm turned out to be 35.1 °C.

In the case of GCTAGGCGAAAGCACAGC (((..((....))..))), the folding enthalpy in series [1] was -19.4 kcal/mol. For the same sequence, the Tm in series [2] was 46.3 °C.

For the sequence GATCTTGTCAAAGATC ((((((....)))))), in series [1], the folding enthalpy is -41.9 kcal/mol. The Tm in series [2] is 54.8 °C.

On to GACTGCGGAAACGCAATC ((.((((....)))).)), for which the folding enthalpy in series [1] is -15.4 kcal/mol. In addition, the Tm in series [2] came out at 38 °C.

On to GCCATGCGAAAGCTAGGC (((..((....))..))), for which, in series [1], the folding enthalpy is -27.3 kcal/mol. Moreover, the Tm in series [2] was found to be 62.2 °C.

In the case of GCTAATGGAAACACTAGC ((((.((....)).)))), in series [1], the folding enthalpy was -23.9 kcal/mol. Besides, the Tm in series [2] is 31.2 °C.

For the sequence GATCTACGTTAGATC ((((((...)))))), the folding enthalpy in series [1] is -24.8 kcal/mol. The Tm in series [2] was determined as 38.3 °C.

In the case of GATCATTCGGATGATC ((((((....)))))), the folding enthalpy in series [1] was -35.5 kcal/mol. The Tm in series [2] is 48.1 °C.

Take GTATGCGAAAGCAGGTAC ((((((....)))..))): the folding enthalpy in series [1] was -13.2 kcal/mol. The Tm in series [2] was 30 °C.

Take GGCGAAGGAAACCTCGCC (((((.(....).))))): the folding enthalpy in series [1] was -46.7 kcal/mol. The Tm in series [2] was 55.3 °C.

For CGCACCGGAAACGGGCG (((.(((....)))))), in series [1], the folding enthalpy is -25.2 kcal/mol. Also, the Tm in series [2] was determined as 55.7 °C.

For the sequence CGGCGCGGAAACGCCCG (((.(((....)))))), the folding enthalpy in series [1] is -16.7 kcal/mol. The Tm in series [2] worked out at 56.5 °C.

(Values after the array DNA melting data of Ke et al. (doi:10.1101/2024.01.08.574731).)
